This test relates to Staphylococcus epidermidis. Put plainly: Antibacterial activity against methicillin-susceptible Staphylococcus epidermidis isolate CANWARD-2008 81388 after 18 hrs by microtiter dilution assay. The class given is functional. The note with it: isolate CANWARD-2008 81388, 18 h. Summed up: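 Broth microdilution following CLSI guidelines. An overnight culture was adjusted to 0.5 McFarland in saline, then diluted 1:50 in Mueller-Hinton broth. This inoculum was added in equal volume to 2-fold serial dilutions of agent in MHB and incubated 18 h at 37 °C. MIC was the lowest concentration with no visible growth.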

Structures are written as SMILES.

One may read the MIC as the least concentration at which growth counts as inhibited. A lower MIC goes with a more susceptible organism.

In turn, `Cl.Cl.Cl.Cl.Cl.Cl.Cl.NCCCC[C@H](N)C(=O)N(CCCCCCCCCCCCO[C@@H]1[C@@H](O[C@H]2O[C@H](CO)[C@@H](O)[C@H](N)[C@H]2O)[C@H](N)C[C@H](N)[C@H]1O[C@H]1O[C@H](CN)[C@@H](O)C[C@H]1N)Cc1c2ccccc2c(Cl)c2ccccc12` registered an MIC of 2 µg/mL.

Values taken from ChEMBL document CHEMBL4014308, “Amphiphilic Tobramycin-Lysine Conjugates Sensitize Multidrug Resistant Gram-Negative Bacteria to Rifampicin and Minocycline” (J Med Chem, 2017).
